Reference: ChEMBL document CHEMBL1144027, “Synthesis and antimycobacterial evaluation of newer 1-cyclopropyl-1,4-dihydro-6-fluoro-7-(substituted secondary amino)-8-methoxy-5-(sub)-4-oxoquinoline-3-carboxylic acids” (Bioorg Med Chem, 2008)
Converted amounts (≈) assume the structure as drawn.

Experiments:
[1] = test system: Vero; experiment: Cytotoxicity against african green monkey Vero cells after 72 hrs by MTT assay; format: cell-based; conditions: Chlorocebus sabaeus
Outline: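 Mammalian Vero cells exposed to compounds at 62.5 µg/ml for 72 h; viability read by cellular conversion of MTT to formazan (Cell Titer 96 non-radioactive proliferation assay).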

[2] = test system: Mycobacterium tuberculosis; experiment: Antimycobacterial activity against Mycobacterium tuberculosis H37Rv by agar dilution method; format: functional
Outline: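 Agar dilution MIC on Middlebrook 7H11 agar with OADC, following the NCCLS-recommended approach, run in duplicate. The MDR clinical isolate was resistant to isoniazid, rifampicin, ethambutol and ofloxacin.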

[3] = test system: Mycolicibacterium smegmatis; experiment: Antimycobacterial activity against Mycobacterium smegmatis MC2 by agar dilution method; format: functional
Outline: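 Agar dilution in Middlebrook 7H11 agar with OADC, run along NCCLS-recommended lines; M. smegmatis ATCC 14468 (MC2); MIC determined in duplicate.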

[4] = test system: Mus musculus; experiment: (§1) Phototoxicity in Swiss albino mouse assessed as erythema incidence at 140 mg/kg, po after 48 hrs of irradiation; format: organism-based; design: dose 140 mg/kg, route oral; conditions: in vivo
Outline: (§2)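 Female Swiss albino mice (~2 months, 20-25 g), fasted ≥18 h, single 140 mg/kg oral gavage dose; groups of 6 (compound, lomefloxacin HCl 140 mg/kg, 0.5% carboxymethylcellulose vehicle 10 ml/kg); UV irradiation 4 h (~18 J/cm²) right after dosing; both ears scored for erythema, oedema, thickness pre-dose, at end of irradiation, and ~24-96 h; thickness given as mean of both ears ± SEM.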

[5] = test system: Mus musculus; experiment: Phototoxicity in Swiss albino mouse assessed as erythema incidence at 140 mg/kg, po after 24 hrs of irradiation; format: organism-based; design: dose 140 mg/kg, route oral; conditions: in vivo; outline: as §2
[6] = test system: Mus musculus; experiment: as §1; format: organism-based; design: dose 140 mg/kg, route oral; conditions: in vivo; outline: as §2; remark: listed apart in the source
[7] = test system: Mus musculus; experiment: Phototoxicity in Swiss albino mouse assessed as ear thickness at 140 mg/kg, po after 48 hrs of irradiation; format: organism-based; design: dose 140 mg/kg, route oral; conditions: in vivo; outline: as §2
[8] = test system: Mus musculus; experiment: Phototoxicity in Swiss albino mouse assessed as ear thickness at 140 mg/kg, po after 4 hrs of irradiation; format: organism-based; design: dose 140 mg/kg, route oral; conditions: in vivo; outline: as §2
[9] = test system: Mus musculus; experiment: Phototoxicity in Swiss albino mouse assessed as erythema incidence at 140 mg/kg, po after 96 hrs of irradiation; format: organism-based; design: dose 140 mg/kg, route oral; conditions: in vivo; outline: as §2
[10] = target: DNA gyrase subunit B (Mycobacterium smegmatis (strain ATCC 700084 / mc(2)155), UniProt A0QNE0); experiment: Inhibition of Mycobacterium smegmatis MC2 DNA gyrase GyrB ATPase supercoiling activity; design: species or system Mycolicibacterium smegmatis
Chain of DNA gyrase subunit B (Mycobacterium smegmatis (strain ATCC 700084 / mc(2)155), UniProt A0QNE0) (A0QNE0 whole entry): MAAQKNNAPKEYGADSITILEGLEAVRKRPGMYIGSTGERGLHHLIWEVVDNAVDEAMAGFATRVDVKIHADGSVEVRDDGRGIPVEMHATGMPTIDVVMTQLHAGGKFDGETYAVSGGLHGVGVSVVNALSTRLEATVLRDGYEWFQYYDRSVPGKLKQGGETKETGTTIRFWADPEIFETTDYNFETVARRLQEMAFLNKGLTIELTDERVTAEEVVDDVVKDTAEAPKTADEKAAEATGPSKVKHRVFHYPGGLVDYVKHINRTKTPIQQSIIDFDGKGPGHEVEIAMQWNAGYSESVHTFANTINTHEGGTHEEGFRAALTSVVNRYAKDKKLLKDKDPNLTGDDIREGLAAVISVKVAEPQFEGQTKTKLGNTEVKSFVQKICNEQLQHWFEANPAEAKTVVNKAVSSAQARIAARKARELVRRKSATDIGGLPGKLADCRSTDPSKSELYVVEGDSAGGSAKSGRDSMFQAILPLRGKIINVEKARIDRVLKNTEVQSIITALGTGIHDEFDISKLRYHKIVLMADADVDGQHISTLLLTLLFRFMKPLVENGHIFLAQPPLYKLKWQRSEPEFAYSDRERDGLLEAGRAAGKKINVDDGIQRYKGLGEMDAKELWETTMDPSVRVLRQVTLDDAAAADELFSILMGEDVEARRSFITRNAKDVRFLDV
Outline: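 Gyrase purified from M. smegmatis MC2 cells; compounds in DMSO pre-incubated with enzyme, then 400 ng relaxed pUC18 added in 35 mM Tris-HCl pH 7.5, 5 mM MgCl2, 25 mM K glutamate, 2 mM spermidine, 2 mM ATP, BSA, tRNA, 5% glycerol; 30 min; heat-stopped 65 °C 15 min; agarose gel, ethidium bromide staining; ciprofloxacin 10 µg/ml and 5% DMSO controls.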

[11] = test system: Mus musculus; experiment: Phototoxicity in Swiss albino mouse assessed as ear thickness at 140 mg/kg, po after 24 hrs of irradiation; format: organism-based; design: dose 140 mg/kg, route oral; conditions: in vivo; outline: as §2
[12] = test system: Mus musculus; experiment: Phototoxicity in Swiss albino mouse assessed as ear thickness at 140 mg/kg, po after 96 hrs of irradiation; format: organism-based; design: dose 140 mg/kg, route oral; conditions: in vivo; outline: as §2
[13] = test system: Mus musculus; experiment: Phototoxicity in Swiss albino mouse assessed as ear thickness at 140 mg/kg, po after 72 hrs of irradiation; format: organism-based; design: dose 140 mg/kg, route oral; conditions: in vivo; outline: as §2
[14] = test system: Mus musculus; experiment: Phototoxicity in Swiss albino mouse assessed as erythema incidence at 140 mg/kg, po after 4 hrs of irradiation; format: organism-based; design: dose 140 mg/kg, route oral; conditions: in vivo; outline: as §2

SMILES	IC50 [1] [µM]	MIC [2] [µM]	MIC [3] [µM]	further results
CCN(CC)C(=O)C1CCCN(c2c(F)c([N+](=O)[O-])c3c(=O)c(C(=O)O)cn(C4CC4)c3c2OC)C1 (stereo not drawn)	124	1.55 (≈ 0.782 µg/mL)	12.4 (≈ 6.25 µg/mL)	
COc1c(N2CCC(O)(c3ccc(Cl)cc3)CC2)c(F)c([N+](=O)[O-])c2c(=O)c(C(=O)O)cn(C3CC3)c12		5.88 (≈ 3.13 µg/mL)	11.8 (≈ 6.25 µg/mL)	
COc1ccc(CC2C3=C(CCCC3)CCN2c2c(F)c(N)c3c(=O)c(C(=O)O)cn(C4CC4)c3c2OC)cc1 (stereo not drawn)	114	2.85 (≈ 1.56 µg/mL)	5.72 (≈ 3.13 µg/mL)	
CCN(CC)C(=O)C1CCCN(c2c(F)cc3c(=O)c(C(=O)O)cn(C4CC4)c3c2OC)C1 (stereo not drawn)	136	1.69 (≈ 0.777 µg/mL)	0.85 (≈ 0.391 µg/mL)	Activity [4]: Non-toxic; Activity [5]: Non-toxic; Activity [6]: Non-toxic; Activity [7]: 0.37 mm; Activity [8]: 0.38 mm; Activity [9]: Non-toxic; IC50 [10]: > 109 µM; Activity [11]: 0.36 mm; Activity [12]: 0.39 mm; Activity [13]: 0.39 mm
COc1c(N2CCN(C(=O)C3COc4ccccc4O3)CC2)c(F)cc2c(=O)c(C(=O)O)cn(C3CC3)c12 (stereo not drawn)	119	1.49 (≈ 0.78 µg/mL)	1.49 (≈ 0.78 µg/mL)	Activity [4]: Non-toxic; Activity [5]: Non-toxic; Activity [6]: Non-toxic; Activity [7]: 0.33 mm; Activity [8]: 0.31 mm; Activity [9]: Non-toxic; IC50 [10]: 57.3 µM; Activity [11]: 0.32 mm; Activity [12]: 0.32 mm; Activity [14]: Non-toxic; Activity [13]: 0.33 mm
COc1c(N2CCc3ccccc3C2C(=O)NC(C)(C)C)c(F)cc2c(=O)c(C(=O)O)cn(C3CC3)c12 (stereo not drawn)		12.3 (≈ 6.25 µg/mL)	49.3 (≈ 25 µg/mL)	
COc1c(N2CC(C)OC(C)C2)c(F)cc2c(=O)c(C(=O)O)cn(C3CC3)c12 (stereo not drawn)	160	3.99 (≈ 1.56 µg/mL)	16 (≈ 6.25 µg/mL)	
COc1c(N2CCn3cc(C(=O)O)nc3C2)c(F)c([N+](=O)[O-])c2c(=O)c(C(=O)O)cn(C3CC3)c12	128	3.12 (≈ 1.52 µg/mL)	6.42 (≈ 3.13 µg/mL)	
COc1c(N2CCN(C(=O)C3COc4ccccc4O3)CC2)c(F)c([N+](=O)[O-])c2c(=O)c(C(=O)O)cn(C3CC3)c12 (stereo not drawn)	110	1.37 (≈ 0.779 µg/mL)	2.74 (≈ 1.56 µg/mL)	IC50 [10]: > 87.9 µM
COc1ccc(CC2C3=C(CCCC3)CCN2c2c(F)cc3c(=O)c(C(=O)O)cn(C4CC4)c3c2OC)cc1 (stereo not drawn)	117	1.46 (≈ 0.778 µg/mL)	2.93 (≈ 1.56 µg/mL)	IC50 [10]: 75.1 µM
COc1c(N2CCN(Cc3ccc4c(c3)OCO4)CC2)c(F)c([N+](=O)[O-])c2c(=O)c(C(=O)O)cn(C3CC3)c12	116	0.35 (≈ 0.189 µg/mL)	1.44 (≈ 0.778 µg/mL)	Activity [5]: Non-toxic; Activity [7]: 0.3 mm; Activity [8]: 0.27 mm; Activity [11]: 0.28 mm; Activity [12]: 0.31 mm; Activity [14]: Non-toxic; Activity [13]: 0.33 mm
COc1c(N2CCC(N3CCCCC3)CC2)c(F)c([N+](=O)[O-])c2c(=O)c(C(=O)O)cn(C3CC3)c12		6.41 (≈ 3.13 µg/mL)	12.8 (≈ 6.25 µg/mL)	
COc1c(N2CCN(Cc3ccc4c(c3)OCO4)CC2)c(F)c(N)c2c(=O)c(C(=O)O)cn(C3CC3)c12		3.06 (≈ 1.56 µg/mL)	6.13 (≈ 3.13 µg/mL)	
COc1c(N2CCSCC2)c(F)c([N+](=O)[O-])c2c(=O)c(C(=O)O)cn(C3CC3)c12	148	1.84 (≈ 0.779 µg/mL)	3.68 (≈ 1.56 µg/mL)	IC50 [10]: > 118 µM
COc1c(N2CCC(n3c(=O)[nH]c4cc(Cl)ccc43)CC2)c(F)c([N+](=O)[O-])c2c(=O)c(C(=O)O)cn(C3CC3)c12		5.47 (≈ 3.13 µg/mL)	10.9 (≈ 6.25 µg/mL)	
COc1c(N2CCN(C)C(c3ccccc3)C2)c(F)c([N+](=O)[O-])c2c(=O)c(C(=O)O)cn(C3CC3)c12 (stereo not drawn)	126	3.14 (≈ 1.56 µg/mL)	6.3 (≈ 3.13 µg/mL)	
COc1c(N2CCN(C)C(c3ccccc3)C2)c(F)cc2c(=O)c(C(=O)O)cn(C3CC3)c12 (stereo not drawn)		13.8 (≈ 6.25 µg/mL)	27.7 (≈ 12.5 µg/mL)	
COc1c(N2CCN(C(=O)c3ccco3)CC2)c(F)c([N+](=O)[O-])c2c(=O)c(C(=O)O)cn(C3CC3)c12		6.25 (≈ 3.13 µg/mL)	12.5 (≈ 6.25 µg/mL)	
